Screens (PubChem BioAssay)
Compounds with a hit are over-represented: about 0.64% of the library has one in this group of screens.
PMI act hi M6P: human PMI activators, high substrate, primary screen, biochemical, fluorescence intensity, near-saturating mannose 6-phosphate. Mannose-6-phosphate isomerase (Homo sapiens), P34949. coupled PMI enzyme assay, resazurin fluorescence, 20 min; stronger effect = higher value; 1 = untreated enzyme, 0 = substrate-free blank. activation factor at 20 µM. 190,000 compounds, 0.34% hits. AID 1216, 2008;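 active = activation factor of 2 or more at 20 µM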
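Test system: Human PMI in coupled enzyme assay | Input: 15 ng/mL PMI | Medium: HEPES-buffered pH 7.4 with magnesium and detergent | Compound: One concentration, 20 µM, in 1% DMSO | Incubation: Enzyme reaction with compound 20 min at room temperature | Detection: Diaphorase-driven resazurin-to-resorufin fluorescence, excitation 544, emission 590 nm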
PMI activator: activators of human PMI, primary screen, biochemical, fluorescence intensity, near-Km mannose 6-phosphate; AID 1214, 2008; 190,000 compounds, 0.005% hits; Mannose-6-phosphate isomerase (Homo sapiens), P34949; purified human PMI, coupled resazurin fluorescence, 20 min; stronger effect = higher value; 1 = vehicle control, 0 substrate-free wells; activation factor at 20 µM;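 active = activation factor of 2 or more at 20 µM, relative to plate controls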
TNAP inh hiacc: human TNAP enzyme inhibitors, primary screen, biochemical, luminescent, high phosphate acceptor level, uHTS | purified TNAP, CDP-star luminescence, 1 M DEA | inhibition, % at 20 µM | 200,000 compounds, 0.03% hits;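 active = over 50% inhibition of tissue-nonspecific alkaline phosphatase at 20 µM in the single-dose screen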;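 note: plate controls were DMSO wells for no effect and EDTA-quenched wells as full inhibition for full effect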
Target sequence (P05186 whole entry, looked up): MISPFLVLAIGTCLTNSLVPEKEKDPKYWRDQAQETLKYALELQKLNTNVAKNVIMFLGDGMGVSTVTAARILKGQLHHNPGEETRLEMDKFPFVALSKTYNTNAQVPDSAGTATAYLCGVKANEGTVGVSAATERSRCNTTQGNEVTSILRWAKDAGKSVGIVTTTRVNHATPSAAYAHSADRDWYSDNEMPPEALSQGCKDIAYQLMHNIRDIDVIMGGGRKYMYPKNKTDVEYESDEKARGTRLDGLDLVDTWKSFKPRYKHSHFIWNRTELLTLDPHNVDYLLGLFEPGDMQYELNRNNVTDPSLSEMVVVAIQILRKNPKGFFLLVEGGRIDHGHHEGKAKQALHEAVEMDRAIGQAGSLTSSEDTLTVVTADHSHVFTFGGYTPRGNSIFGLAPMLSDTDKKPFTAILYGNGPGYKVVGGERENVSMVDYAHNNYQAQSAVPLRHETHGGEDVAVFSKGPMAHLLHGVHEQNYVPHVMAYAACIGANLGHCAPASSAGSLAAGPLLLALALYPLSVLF
TNAP act hiacc: TNAP activators at high phosphate acceptor level, primary screen, biochemical, luminescence, uHTS | Alkaline phosphatase, tissue-nonspecific isozyme (Homo sapiens), P05186 | purified TNAP, CDP-star luminescence, 1 M DEA, 30 min; stronger effect = higher value; 0 = EDTA background, 1 = DMSO-only activity | activation factor at 20 µM | 200,000 tested, under 10 active | AID 1136, 2008;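 active = activation factor at least 2 at 20 µM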
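Assay system: human TNAP; Input: enzyme diluted 1/800 final; Reagent: CDP-star luminogenic substrate at 100 µM final; Timing: 30 min, room temperature; Signal: luminescence; Evaluation: TNAP activation factor scaled between EDTA and DMSO control wells.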
TNAP inh noacc: human TNAP enzyme inhibitors, primary screen, biochemical, luminescent, no phosphate acceptor, uHTS; Alkaline phosphatase, tissue-nonspecific isozyme (Homo sapiens), P05186; purified TNAP, CDP-star luminescence, 30 min; inhibition, % at 20 µM; 200,000 compounds, 0.26% hits; AID 1012, 2008;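 active = tissue-nonspecific alkaline phosphatase inhibition above about 50% at 20 µM in the single-dose screen, limit read from the data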;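 note: 0% = DMSO negative control and 100% = EDTA positive control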
An asterisk follows results filed as active.

Screening CCc1ccccc1NC(=S)N(CCN1CCCCC1)Cc1ccco1 returned PMI act hi M6P 1, PMI activator 1, TNAP inh hiacc -6, TNAP act hiacc 1.1 and TNAP inh noacc -13.
O=C(O)c1ccc(N/N=C/c2ccc(-c3ccccc3)cc2)cc1 was read as PMI act hi M6P 2.4*, PMI activator 1.6, TNAP inh hiacc 0, TNAP act hiacc 1 and TNAP inh noacc -10.
For CC(C)CNC(=O)CN(C)S(=O)(=O)c1ccc(F)cc1 the results were PMI act hi M6P 1, PMI activator 1, TNAP inh hiacc -2, TNAP act hiacc 1 and TNAP inh noacc -8.
For COc1ccc([N+](=O)[O-])cc1N(CC(=O)NCC1CCCO1)S(C)(=O)=O (configuration not stated) the results were PMI act hi M6P 0.9, PMI activator 0.9, TNAP inh hiacc -3, TNAP act hiacc 1 and TNAP inh noacc -5.
COc1ccc(-c2nc3ccccc3[nH]2)cc1 was read as PMI act hi M6P 1, PMI activator 1, TNAP inh hiacc 1, TNAP act hiacc 1 and TNAP inh noacc -18.
Screening O=c1c(N2CCOCC2)coc2ccccc12 returned PMI act hi M6P 2.8*, PMI activator 1.8 and TNAP inh noacc -8.
For COc1ccc2nc(C)cc(SCC(=O)N/N=C/c3ccc(O)c(O)c3)c2c1 the results were PMI act hi M6P 1.1, PMI activator 0.7, TNAP inh hiacc 20, TNAP act hiacc 0.8 and TNAP inh noacc 76*.
For CC1=NNC(=O)/C1=C\c1cn(-c2ccccc2)nc1-c1ccccc1 the results were PMI act hi M6P 0.8, PMI activator 0.8, TNAP inh hiacc 2, TNAP act hiacc 1 and TNAP inh noacc 1.
For O=C(O)c1cc(-c2ccc(Cl)cc2)n[nH]1 the results were PMI act hi M6P 0.9, PMI activator 1, TNAP inh hiacc -3, TNAP act hiacc 1 and TNAP inh noacc 83*.
For O=c1/c(=C/c2ccco2)sc2nc(-c3ccccc3Br)nn12 the results were PMI act hi M6P 1.2, PMI activator 1, TNAP inh hiacc -6, TNAP act hiacc 1.1 and TNAP inh noacc 58*.
Screening Cc1nc2sc(C(N)=O)c(N)c2c(C)c1CC(=O)c1ccccc1 returned PMI act hi M6P 2*, PMI activator 1.7, TNAP inh hiacc -2, TNAP act hiacc 1 and TNAP inh noacc -7.
Cc1ccc(C2NCCS2)cc1 (configuration not stated) was read as PMI act hi M6P 1.3, PMI activator 1.5, TNAP inh hiacc 2, TNAP act hiacc 1 and TNAP inh noacc 63*.
Screening Cc1cccc(/N=C/c2c(O)cc(C)oc2=O)n1 returned PMI act hi M6P 1.1, PMI activator 1.1, TNAP inh hiacc -2, TNAP act hiacc 1 and TNAP inh noacc -6.
Screening COc1ccccc1-c1nnc(NC(C)=O)s1 returned PMI act hi M6P 1.1, PMI activator 1.1, TNAP inh hiacc 4, TNAP act hiacc 1 and TNAP inh noacc -5.
`N#Cc1c2c(c(-c3ccccc3Cl)[nH]c1=S)CCCC2` gave PMI act hi M6P 2.4*, PMI activator 1.6, TNAP inh hiacc -6, TNAP act hiacc 1.1 and TNAP inh noacc -3.
For Cc1cc(C)c2c(-n3cccc3)nn(CC#N)c2n1 the results were PMI act hi M6P 1.1, PMI activator 1.1, TNAP inh hiacc -4, TNAP act hiacc 1 and TNAP inh noacc -10.
